Assay results taken from ChEMBL document CHEMBL2146382, “Cytotoxic and antineoplastic activity of timosaponin A-III for human colon cancer cells” (J Nat Prod, 2011).
Calls of active or inactive are those of the source. The calls are words filed in the database; no cut-off is given here.

Experiments:
[1] = tested on: HCT-15; test: Cell cycle arrest in human HCT15 cells assessed as accumulation at G2/M phase at 20 uM after 24 hrs using propidium-iodide staining by flow-cytometry (reference value: 22.4 %); assay type: functional
[2] = tested on: HCT-15; test: Antineoplastic activity against human HCT15 cells xenografted nude in BALB/c mouse assessed as inhibition of rate of tumor size at 2 mg/kg, ip 3 times a week for 4 weeks relative to control; assay type: functional; conditions: HCT-15, ip, 672 h, route intraperitoneal
Method in brief: (§1)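 HCT-15 cells (2 × 10^6 in 200 μL medium) implanted subcutaneously in flanks of BALB/c-nu (nu/nu) mice; dosing began at ca. 80 mm3 tumours; groups of five, randomized. 2 or 5 mg/kg given ip three times weekly in ethanol–cremophor–H2O (0.5:0.5:99), vehicle controls; caliper volume (3.14·L·W·H/6) three times weekly for 30 days; Ki-67 immunohistochemistry on tumour sections (1:250, 4 °C overnight, DAB, hematoxylin counterstain).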

[3] = tested on: Mus musculus; test: Toxicity in human HCT15 cells xenografted nude BALB/c mouse assessed as body weight changes at 2 to 5 mg/kg, ip administered 3 times a week for 4 weeks measured after 9 to 30 days; assay type: organism-based, HCT-15; set-up: route intraperitoneal; conditions: in vivo
Method in brief: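 HCT-15 cells (2 × 10^6) were injected subcutaneously into the flank of BALB/c-nu (nu/nu) mice. Dosing began once tumours reached ca. 80 mm3, with mice randomised to groups of five. Compound (2 or 5 mg/kg) in ethanol-cremophor-H2O (0.5:0.5:99) was given ip three times weekly for four weeks. Controls received equal-volume vehicle. Body weight was monitored over the testing period, with tumour measurements over 30 days.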

[4] = tested on: HCT-15; test: Cell cycle arrest at G0/G1 phase in human HCT15 cells assessed as decrease in c-Myc expression at 5 to 20 uM after 24 hrs by Western blot analysis; assay type: functional, cell-based
Method in brief: (§2)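 HCT-15 cells in RPMI/10% FBS exposed to test compound at various concentrations; lysates quantified by BCA, 30–50 μg protein run on 10% SDS-PAGE, transferred to PVDF, blocked 1 h in 5% milk/PBST, primary antibodies overnight at 4 °C, HRP anti-mouse IgG 1:1500 for 3 h at room temperature, ECL detection.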

[5] = tested on: HCT-15; test: Cell cycle arrest at G0/G1 phase in human HCT15 cells assessed as suppression of Rb ser807/811 phosphorylation at 5 to 20 uM after 12 to 24 hrs by Western blot analysis; assay type: functional, cell-based; method in brief: as §2
[6] = tested on: HCT-15; test: Cell cycle arrest at […] phase in human HCT15 cells assessed as CDK4 down regulation at 5 to 20 uM after 12 to 24 hrs by Western blot analysis; assay type: functional, cell-based; method in brief: as §2
[7] = tested on: HCT-15; test: Cell cycle arrest at M phase in human HCT15 cells assessed as decrease in cyclin B1 level at 5 to 20 uM after 12 to 24 hrs by Western blot analysis; assay type: functional, cell-based; method in brief: as §2
[8] = tested on: HCT-15; test: Induction of apoptosis in human HCT15 cells assessed as suppression of procaspase-9 expression at 5 to 20 uM after 12 to 24 hrs by Western blot analysis; assay type: functional, cell-based
Method in brief: (§3)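 HCT-15 cells (RPMI, 10% heat-inactivated FBS, antibiotics-antimycotics, 37 C, 5% CO2) exposed to compound. Cells lysed, protein measured by BCA, 30-50 μg per lane resolved on 10% SDS-PAGE and electroblotted to PVDF. Membranes blocked 1 h in 5% nonfat milk/PBST, probed with primary antibodies overnight at 4 C, then HRP anti-mouse IgG 1:1500 for 3 h at room temperature. Detection by ECL; β-actin antibody available.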

[9] = tested on: HCT-15; test: Induction of apoptosis in human HCT15 cells assessed as suppression of procaspase-3 expression at 5 to 20 uM after 12 to 24 hrs by Western blot analysis; assay type: functional, cell-based; method in brief: as §3
[10] = tested on: HCT-15; test: Induction of apoptosis in human HCT15 cells assessed as increase in caspase-9 expression after 12 to 24 hrs by Western blot analysis; assay type: functional, cell-based; method in brief: as §3
[11] = tested on: HCT-15; test: Induction of apoptosis in human HCT15 cells assessed as increase in caspase-3 expression at 5 to 20 uM by Western blot analysis; assay type: functional, cell-based; method in brief: as §2
[12] = tested on: HCT-15; test: Induction of apoptosis in human HCT15 cells assessed as increase in caspase-3 expression after 12 to 24 hrs by Western blot analysis; assay type: functional, cell-based; method in brief: as §2
[13] = tested on: HCT-15; test: Induction of apoptosis in human HCT15 cells assessed as suppression of Bcl2 expression at 5 to 20 uM after 24 hrs by Western blot analysis; assay type: functional, cell-based; method in brief: as §3
[14] = tested on: SW480; test: Growth inhibition of human SW480 cells; assay type: functional, cell-based
Method in brief: (§4)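 SRB assay: cells at 5 × 10^4 cells/mL were exposed to a concentration series for 3 days, fixed with 10% TCA and stained with sulforhodamine B. Survival was expressed as % of solvent-treated control and IC50 taken by nonlinear regression of % survival versus concentration. Media held 10% heat-inactivated FBS plus antibiotics: RPMI (HCT-15, HCT 116, HT-29), RPMI with 25 mM HEPES (SW480, SW620), DMEM (MRC-5, Hs68). Cultures were kept at 37 C, 5% CO2.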

[15] = tested on: SW-620; test: Growth inhibition of human SW620 cells; assay type: functional, cell-based; method in brief: as §4
[16] = Growth inhibition of human […] cells; assay type: cell-based; method in brief: as §4
[17] = tested on: Hs68; test: Growth inhibition of human HS68 cells; assay type: cell-based; method in brief: as §4
[18] = tested on: HCT-15; test: Cell cycle arrest in human HCT15 cells assessed as increase in cyclin D1 expression up to 10 uM after 12 to 24 hrs by Western blot analysis; assay type: functional, cell-based; method in brief: as §2
[19] = tested on: HCT-15; test: Cytotoxicity against human HCT15 cells assessed as dead cells up to 20 uM after 12 to 24 hrs by phase contrast microscopy; assay type: functional, cell-based
Method in brief: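 HCT-15 cells treated with 0–20 μM for 12 and 24 h, vehicle-treated controls; morphology examined and photographed under phase-contrast microscope.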

[20] = tested on: HCT-15; test: Cell cycle arrest in human HCT15 cells assessed as accumulation at sub-G1 phase at 5 uM after 12 hrs using propidium-iodide staining by flow-cytometry (reference value: 5.2 %); assay type: functional
[21] = tested on: HCT-15; test: Cell cycle arrest in human HCT15 cells assessed as accumulation at G0/G1 phase at 5 uM after 12 hrs using propidium-iodide staining by flow-cytometry (reference value: 44.4 %); assay type: functional
[22] = tested on: HCT-15; test: Cell cycle arrest in human HCT15 cells assessed as accumulation at S phase at 5 uM after 12 hrs using propidium-iodide staining by flow-cytometry (reference value: 34.7 %); assay type: functional
[23] = tested on: HCT-15; test: Cell cycle arrest in human HCT15 cells assessed as accumulation at G0/G1 phase at 5 uM after 24 hrs using propidium-iodide staining by flow-cytometry (reference value: 37.0 %); assay type: functional
[24] = tested on: HCT-15; test: Cell cycle arrest in human HCT15 cells assessed as accumulation at S phase at 10 uM after 24 hrs using propidium-iodide staining by flow-cytometry (reference value: 34.1 %); assay type: functional
[25] = tested on: HCT-15; test: Antineoplastic activity against human HCT15 cells xenografted in nude BALB/c mouse assessed as tumor growth inhibition at 2 to 5 mg/kg, ip 3 times a week for 4 weeks; assay type: functional, organism-based; method in brief: as §1
[26] = tested on: HCT-15; test: Cytotoxicity against human HCT15 cells after 3 days; assay type: functional, cell-based; conditions: HCT-15, 72 h; method in brief: as §4
[27] = tested on: HCT-15; test: Cell cycle arrest in human HCT15 cells assessed as change in PCNA level at 5 to 20 uM after 12 to 24 hrs by Western blot analysis

C[C@H]1CC[C@@]2(OC1)O[C@H]1C[C@H]3[C@@H]4CC[C@@H]5C[C@@H](O[C@@H]6O[C@H](CO)[C@H](O)[C@H](O)[C@H]6O[C@@H]6O[C@H](CO)[C@@H](O)[C@H](O)[C@H]6O)CC[C@]5(C)[C@H]4CC[C@]3(C)[C@H]1[C@@H]2C [TIMOSAPONIN AIII]
Activity [1]: 0%
inhibition in vivo at 2 mg/kg [2]: 8.3%
Activity [3]: Non-toxic
Activity [4]: Active
Activity [5]: Active
Activity [6]: Active
Activity [7]: Active
Activity [8]: Active
Activity [9]: Active
Activity [10]: Active
Activity [11]: Active
Activity [12]: Active
Activity [13]: Active
IC50 [14]: 13.1 µM
IC50 [15]: 11.1 µM
IC50 [16]: > 50 µM
IC50 [17]: > 50 µM
Activity [18]: Active
Activity [19]: Active
Activity [20]: 4.8%
Activity [21]: 52.2%
Activity [22]: 22.5%
Activity [23]: 36.4%
Activity [24]: 15.3%
TGI [25]: Active
IC50 [26]: 6.1 µM
Activity [27]: inactive
